Measured values as given in ChEMBL document CHEMBL1127690, “Antiinflammatory 4,5-diarylpyrroles: synthesis and QSAR” (J Med Chem, 1994).
One block for each compound: values may come before it.

Key:
[1] = species: Rattus norvegicus; experiment: Antiinflammatory activity against adjuvant induced arthritis in male charles river rats; type: functional
[2] = Elimination half life at dose of 12.2uM/kg, po; settings: in vivo
[3] = TD50/ED50 value of the compound; type: functional
Method in brief: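 Ratio of the GI lesion TD50 to the established adjuvant arthritis paw ED50, both measured orally in rats.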

[4] = Gastrointestinal safety of a compound relative to indomethacin and piroxicam; type: ADME
Method in brief: (§1)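 Male Sprague-Dawley rats (~165 g) received a single oral dose of drug or vehicle. Stomach and small intestine were examined for mucosal lesions under a 10× dissecting microscope in coded, randomized order. Any single lesion counted as positive. TD50 was calculated by the moving-average method.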

[5] = Volume of distribution at dose of 12.2 uM/kg, iv; type: ADME, organism-based; settings: in vivo
[6] = Elimination half life at dose of 12.2 uM/kg, iv; type: ADME, organism-based; settings: in vivo
[7] = Maximum blood level reached after an iv dose of 12.2 uM/kg; type: ADME, organism-based; parameters: dose 12.2 uM/kg, route intravenous; settings: in vivo
[8] = tested on: Rattus norvegicus; experiment: Safety assessment in adjuvant induced arthritis rat model (AA),po; type: functional
[9] = Volume of distribution at dose of 14.7 uM/kg intravenous route; type: ADME, organism-based; settings: in vivo
[10] = Maximum blood level reached after an oral dose 14.7 uM/kg oral route; type: ADME, organism-based; parameters: dose 14.7 uM/kg, route oral; settings: in vivo
[11] = Elimination half life at dose of 14.7 uM/kg oral route; type: ADME, organism-based; settings: in vivo
[12] = Elimination half life at dose of 14.7 uM/kg intravenous route; type: ADME, organism-based; settings: in vivo
[13] = Maximum blood level reached after an oral dose of 14.7 uM/kg intravenous route; type: ADME, organism-based; settings: in vivo
[14] = (§2) Safety assessment in car paw assay, po; type: toxicity
[15] = species: Rattus norvegicus; experiment: Effective dose required for prevention of nonestablished adjuvant arthritis model wih an oral paw 18-day; type: functional; settings: 432 h
[16] = biological target: T1, Polyunsaturated fatty acid 5-lipoxygenase (Rattus norvegicus, UniProt P12527); experiment: Inhibitory activity against rat basophilic leukemia 5-lipoxygenase
T1 sequence (P12527 whole entry): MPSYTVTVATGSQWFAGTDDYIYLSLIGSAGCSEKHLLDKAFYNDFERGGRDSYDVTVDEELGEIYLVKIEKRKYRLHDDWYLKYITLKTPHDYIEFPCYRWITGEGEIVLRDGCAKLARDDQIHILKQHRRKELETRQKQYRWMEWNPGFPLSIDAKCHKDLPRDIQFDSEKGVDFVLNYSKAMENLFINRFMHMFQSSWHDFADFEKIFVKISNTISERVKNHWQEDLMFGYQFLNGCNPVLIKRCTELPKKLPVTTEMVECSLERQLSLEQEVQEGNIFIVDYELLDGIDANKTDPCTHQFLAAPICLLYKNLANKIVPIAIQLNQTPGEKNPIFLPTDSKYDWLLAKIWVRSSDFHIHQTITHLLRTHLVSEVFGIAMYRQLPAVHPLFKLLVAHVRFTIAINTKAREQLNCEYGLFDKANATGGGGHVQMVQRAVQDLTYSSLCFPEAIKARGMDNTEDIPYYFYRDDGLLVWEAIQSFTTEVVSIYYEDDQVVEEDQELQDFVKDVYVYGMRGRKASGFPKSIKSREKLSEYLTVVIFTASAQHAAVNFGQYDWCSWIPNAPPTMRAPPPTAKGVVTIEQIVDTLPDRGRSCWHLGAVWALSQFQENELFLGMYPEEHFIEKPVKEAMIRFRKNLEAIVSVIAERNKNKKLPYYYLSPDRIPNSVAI

[17] = species: Rattus norvegicus; experiment: Compound was evaluated for 12 day tolerance in long evans rats; type: functional
[18] = species: Rattus norvegicus; experiment: Maximum tolerated dose for 12 days in long evans rats; type: functional
[19] = species: Mus musculus; experiment: Activity in the mouse oral contact sensitivity model; type: functional
[20] = tested on: Rattus norvegicus; experiment: Safety assessment in adjuvant induced arthritis rat model (AA),day 18,po; type: functional; settings: 432 h
[21] = Cmax value at a dose of 6.3 uM/kg, iv; type: ADME, organism-based; parameters: dose 6.3 uM/kg, route intravenous; settings: in vivo
[22] = Volume of distribution at a dose of 6.3 uM/kg, iv; type: ADME, organism-based; settings: in vivo
[23] = Cmax value at a dose of 12.7 uM/kg, po; type: ADME, organism-based; parameters: dose 12.7 uM/kg, route oral; settings: in vivo
[24] = Elimination half life at a dose of 12.7 uM/kg, po; type: ADME, organism-based; settings: in vivo
[25] = Ratio (12-day no effect/AA ED50) of the compound; type: functional
Method in brief: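 Maximum no-effect dose from the 12-day study divided by the adjuvant arthritis ED50. […] Read-outs were mortality, pharmacologic or toxic signs, body and organ weights and gross necropsy.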

[26] = Elimination half life at a dose of 6.3 uM/kg iv; type: ADME, organism-based; settings: in vivo
[27] = Maximum blood level reached after an oral dose of 5.0 mg/kg; type: ADME, organism-based; parameters: dose 5 mg/kg, route oral; settings: in vivo
[28] = Volume of distribution at a dose of 7.1 uM/kg, iv; type: ADME, organism-based; settings: in vivo
[29] = Elimination half life at a dose of 14.3 uM/kg, po; type: ADME, organism-based; settings: in vivo
[30] = Bioavailability at a dose of 7.1 uM/kg, iv; type: ADME, organism-based; settings: eutheria, in vivo
[31] = Cmax value at a dose of 7.1 uM/kg, iv; type: ADME, organism-based; parameters: dose 7.1 uM/kg, route intravenous; settings: in vivo
[32] = Elimination half life at a dose of 7.1 uM/kg, iv; type: ADME, organism-based; settings: in vivo
[33] = Elimination half life at dose of 10.6 uM/kg orally; type: ADME, organism-based; settings: in vivo, po
[34] = Maximum blood level reached at dose of 10.6 uM/kg orally; type: ADME, organism-based; parameters: dose 10.6 uM/kg, route oral; settings: in vivo, po
[35] = Maximum blood level reached after an dose of 10.6 uM/kg intravenously; type: ADME, organism-based; parameters: dose 10.6 uM/kg, route intravenous; settings: in vivo, iv
[36] = Elimination half life at dose of 10.6 uM/kg intravenously; type: ADME, organism-based; settings: in vivo, iv
[37] = Volume of distribution at dose of 10.6 uM/kg intravenously; type: ADME, organism-based; settings: in vivo, iv
[38] = tested on: Rattus norvegicus; experiment: as §2; type: functional
[39] = species: Rattus norvegicus; experiment: Activity in the nonestablished adjuvant-induced arthritis model; type: functional
[40] = Gastrointestinal safety of a compound relative to indomethacin and piroxicam in rats; type: ADME, organism-based; settings: rat, in vivo; method in brief: as §1
[41] = species: Mus musculus; experiment: Effective dose of compound against analgesia was determined by phenylquinone writhing assay

Structure (SMILES): CCOC(=O)CCCCn1c(Cl)cc(-c2ccc(F)cc2)c1-c1ccc(S(C)(=O)=O)cc1
ED50 [1]: > 100 mg/kg

Structure (SMILES): CS(=O)(=O)c1ccc(-c2[nH]c(I)cc2-c2ccc(F)cc2)cc1
ED50 [1]: 22 mg/kg

Structure (SMILES): CC(C)Cc1ccc(C(C)C(=O)O)cc1 (stereo unspecified) [IBUPROFEN]
ED50 [1]: 100 mg/kg

Structure (SMILES): CS(=O)(=O)c1ccc(-c2[nH]c(I)c(I)c2-c2ccc(F)cc2)cc1
ED50 [1]: 41.3 mg/kg

Structure (SMILES): COc1ccc2c(c1)c(CC(=O)O)c(C)n2C(=O)c1ccc(Cl)cc1 [INDOMETHACIN]
ED50 [1]: 0.3 mg/kg

half-life [2]: 4.3 h
Vd [5]: 10 L/kg
half-life [6]: 13.7 h
Cmax [7]: 2.9 uM l-1
Structure (SMILES): Cn1c(Br)cc(-c2ccc(F)cc2)c1-c1ccc(S(C)(=O)=O)cc1
TD50/ED50 [3]: > 100
TD50 [4]: > 416 µmol/kg
ED50 [1]: 1.7 mg/kg
ED50 ([8]; read-out: ED50): 3.43 µmol/kg

Structure (SMILES): CS(=O)(=O)c1ccc(-c2[nH]c(Br)c(Cl)c2-c2ccc(F)cc2)cc1
ED50 [1]: 4.28 mg/kg

Structure (SMILES): Cn1c(Br)c(Br)c(-c2ccc(F)cc2)c1-c1ccc(S(C)(=O)=O)cc1
ED50 [1]: 4.16 mg/kg

Structure (SMILES): CS(=O)(=O)c1ccc(-c2[nH]c(F)c(F)c2-c2ccc(F)cc2)cc1
ED50 [1]: 0.31 mg/kg

Structure (SMILES): CS(=O)(=O)c1ccc(-c2[nH]c([N+](=O)[O-])cc2-c2ccc(F)cc2)cc1
ED50 [1]: 9 mg/kg

Vd [9]: 5.7 L/kg
Cmax [10]: 2.9 uM l-1
half-life [11]: 17.3 h
half-life [12]: 13.7 h
Cmax [13]: 4.1 uM l-1
Structure (SMILES): CS(=O)(=O)c1ccc(-c2[nH]c(C#N)cc2-c2ccc(F)cc2)cc1
TD50/ED50 [3]: > 100
TD50 [4]: > 381 µmol/kg
ED50 [1]: 1.3 mg/kg
ED50 ([8]; read-out: ED50): 3.82 µmol/kg

Structure (SMILES): Cc1ccc(S(=O)(=O)n2c(Br)cc(-c3ccc(F)cc3)c2-c2ccc(S(C)(=O)=O)cc2)cc1
ED50 [1]: > 9 mg/kg

Structure (SMILES): CS(=O)(=O)c1ccc(-c2[nH]c(F)cc2-c2ccc(F)cc2)cc1
ED50 [1]: 0.31 mg/kg

Structure (SMILES): CS(=O)(=O)c1ccc(-c2[nH]c(SC#N)cc2-c2ccc(F)cc2)cc1
ED30 [14]: 268.5 µM/kg
ED50 [15]: 7 mg/kg
TD50 [4]: > 335 µmol/kg
IC50 [16]: 80 nM
no-effect dose [17]: >418 µM/kg
ED50 [1]: 3.9 mg/kg
Max tolerated dose [18]: >418 µM/kg
ED35 [19]: 8 mg/kg
ED50 ([20]; read-out: ED50): 18.8 µmol/kg
ED50 ([8]; read-out: ED50): 10.5 µmol/kg

Structure (SMILES): CS(=O)(=O)c1ccc(-c2[nH]ccc2-c2ccc(F)cc2)cc1
ED50 [1]: > 100 mg/kg

Structure (SMILES): Cn1c(SC#N)cc(-c2ccc(F)cc2)c1-c1ccc(S(C)(=O)=O)cc1
ED50 [1]: > 27 mg/kg

Structure (SMILES): CS(=O)(=O)c1ccc(-c2[nH]c(C(=O)C(F)(F)F)cc2-c2ccc(F)cc2)cc1
ED50 [1]: 19.4 mg/kg

Structure (SMILES): CS(=O)(=O)c1ccc(-c2[nH]c(Br)cc2-c2ccc(F)cc2)cc1
TD50/ED50 [3]: 36
Cmax [21]: 2 uM l-1
Vd [22]: 3.5 L/kg
TD50 [4]: 95.9 µmol/kg
no-effect dose [17]: >46 µM/kg
ED50 [1]: 1.05 mg/kg
Cmax [23]: 3 uM l-1
ED50 ([20]; read-out: ED50): 22.7 µmol/kg
half-life [24]: 9.9 h
Ratio [25]: > 43
ED50 ([8]; read-out: ED50): 2.55 µmol/kg
half-life [26]: 10.2 h

Structure (SMILES): CS(=O)(=O)c1ccc(-c2[nH]c(S(C)(=O)=O)cc2-c2ccc(F)cc2)cc1
ED50 [1]: 36.6 mg/kg

Structure (SMILES): CC(C)(C)OC(=O)n1c(Br)cc(-c2ccc(F)cc2)c1-c1ccc(S(C)(=O)=O)cc1
ED50 [1]: 31 mg/kg

Cmax [27]: 2.3 uM l-1
Vd [28]: 9 L/kg
half-life [29]: 5.8 h
F [30]: 1
Cmax [31]: 1.4 uM l-1
half-life [32]: 6.1 h
Structure (SMILES): CS(=O)(=O)c1ccc(-c2[nH]c(Cl)cc2-c2ccc(F)cc2)cc1
TD50/ED50 [3]: 70
TD50 [4]: 100 µmol/kg
ED50 [1]: 0.5 mg/kg
ED30 [8]: 1.43 µM/kg

Structure (SMILES): CS(=O)(=O)c1ccc(-c2[nH]c(Cl)c(Br)c2-c2ccc(F)cc2)cc1
ED50 [1]: 3.4 mg/kg

half-life [33]: 47.5 h
Cmax [34]: 1.5 uM l-1
Cmax [35]: 2.8 uM l-1
half-life [36]: 29.3 h
Vd [37]: 4.3 L/kg
Structure (SMILES): CS(=O)(=O)c1ccc(-c2[nH]c(Br)c(Br)c2-c2ccc(F)cc2)cc1
TD50/ED50 [3]: > 113
TD50 [4]: > 211 µmol/kg
ED50 [1]: 1.94 mg/kg
ED50 ([8]; read-out: ED50): 4.1 µmol/kg

Structure (SMILES): CCCCC1C(=O)N(c2ccccc2)N(c2ccccc2)C1=O [PHENYLBUTAZONE]
ED50 [1]: 10 mg/kg

Structure (SMILES): CSc1cc(-c2ccc(F)cc2)c(-c2ccc(S(C)(=O)=O)cc2)[nH]1
ED30 [38]: >276 µM/kg
TD50/ED50 [3]: > 83
ED50 [39]: 25 mg/kg
TD50 [40]: > 414 µmol/kg
no-effect dose [17]: >99 µM/kg
ED50 [1]: 1.8 mg/kg
Max tolerated dose [18]: >199 µM/kg
ED50 [20]: 69.2 µM/kg
Ratio [25]: > 30
ED50 [41]: 46.3 mg/kg
ED50 [8]: 4.98 µM/kg

Structure (SMILES): CS(=O)(=O)c1ccc(-c2[nH]c(Cl)c(Cl)c2-c2ccc(F)cc2)cc1
ED50 [1]: 1.5 mg/kg

Structure (SMILES): Cn1c(Cl)c(Cl)c(-c2ccc(F)cc2)c1-c1ccc(S(C)(=O)=O)cc1
ED50 [1]: 5 mg/kg

Structure (SMILES): CC(=O)n1c(Br)cc(-c2ccc(F)cc2)c1-c1ccc(S(C)(=O)=O)cc1
ED50 [1]: 36.2 mg/kg

Structure (SMILES): CS(=O)(=O)c1ccc(-c2[nH]c(S(=O)(=O)O)cc2-c2ccc(F)cc2)cc1.c1ccncc1
ED50 [1]: 12.7 mg/kg
